Columns and labels:
Assay type in all cases: functional
A549 [1] = experiment: Tested in vitro for cytotoxicity in A549/ATCC cell lines; settings: Homo sapiens
How it was run: (§1)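 Compounds dissolved in DMSO, then diluted 500-fold into aqueous medium. The resulting aqueous solutions or suspensions were added to the cultured human tumour cell lines, and the cells were exposed for 48 h. Growth was read colorimetrically in one of two ways: a metabolic assay in which viable cells reduce a tetrazolium salt to a formazan dye, or a protein stain for total cellular protein.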

A498 = experiment: Tested in vitro for cytotoxicity in A498 cell line of Renal cancer; settings: Homo sapiens, read-out: Log TGI (converted); how it was run: as §1
ACHN = experiment: Tested in vitro for cytotoxicity in ACHN cell line of Renal cancer; settings: Homo sapiens, read-out: Log TGI (converted); how it was run: as §1
A549 [2] = experiment: Tested in vitro for cytotoxicity in A549/ATCC cell line of Non-Small Cell Lung Cancer; settings: Homo sapiens, read-out: Log TGI (converted); how it was run: as §1
CAKI-1 [3] = experiment: Tested in vitro for cytotoxicity in CAKI-1 cell lines; settings: Homo sapiens; how it was run: as §1
CCRF-CEM [4] = experiment: Tested in vitro for cytotoxicity in CCRF-CEM cell line of Leukemia; settings: Homo sapiens, read-out: Log TGI (converted); how it was run: as §1
CCRF-CEM [5] = experiment: Tested in vitro for cytotoxicity in CCRF-CEM cell lines; settings: Homo sapiens; how it was run: as §1
COLO 205 = experiment: Tested in vitro for cytotoxicity in COLO 205 cell line of Colon Cancer; settings: Homo sapiens, read-out: Log TGI (converted); how it was run: as §1
CAKI-1 [6] = experiment: Tested in vitro for cytotoxicity in CAKI-1 cell line of Renal cancer; settings: Homo sapiens, read-out: Log TGI (converted); how it was run: as §1
DMS-114 [7] = experiment: Tested in vitro for cytotoxicity in DMS114 cell lines; settings: Homo sapiens; how it was run: as §1
DLD-1 = experiment: Tested in vitro for cytotoxicity in DLD-1 cell line of Colon Cancer; settings: Homo sapiens, read-out: Log TGI (converted); how it was run: as §1
DMS-114 [8] = experiment: Tested in vitro for cytotoxicity in DMS114 cell line of Small Cell Lung Cancer; settings: Homo sapiens, read-out: Log TGI (converted); how it was run: as §1
DMS-273 = experiment: Tested in vitro for cytotoxicity in DMS273 cell line of Small Cell Lung Cancer; settings: Homo sapiens, read-out: Log TGI (converted); how it was run: as §1
EKVX = experiment: Tested in vitro for cytotoxicity in EKVX cell line of Non-Small Cell Lung Cancer; settings: Homo sapiens, read-out: Log TGI (converted)
How it was run: (§2)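 Compound DMSO solutions diluted 500-fold into aqueous medium; the resulting solutions or suspensions were added to cultured human tumor cells for 48 h. Growth was read colorimetrically, either by tetrazolium reduction to formazan by viable cells or by a protein stain for total cellular protein.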

HCT-15 = experiment: Tested in vitro for cytotoxicity in HCT-15 cell line of Colon Cancer; settings: Homo sapiens, read-out: Log TGI (converted); how it was run: as §1
HOP-62 = experiment: Tested in vitro for cytotoxicity in HOP-62 cell line of Non-Small Cell Lung Cancer; settings: Homo sapiens, read-out: Log TGI (converted); how it was run: as §1
HL-60 = experiment: Tested in vitro for cytotoxicity in HL-60(TB) cell line of Leukemia; settings: Homo sapiens, read-out: Log TGI (converted)
How it was run: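 Compounds were dissolved in DMSO and diluted 500-fold in aqueous medium. Aliquots of the resulting solution or suspension were added to the cultured cells for 48 h. Growth was read colorimetrically, either by tetrazolium reduction to formazan in viable cells or by a total-protein stain.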

HCC 2998 = experiment: Tested in vitro for cytotoxicity in HCC2998 cell line of Colon Cancer; settings: Homo sapiens, read-out: Log TGI (converted); how it was run: as §1
HOP-18 = experiment: Tested in vitro for cytotoxicity in HOP-18 cell line of Non-Small Cell Lung Cancer; settings: Homo sapiens, read-out: Log TGI (converted); how it was run: as §1
HT-29 = experiment: Tested in vitro for cytotoxicity in HT-29 cell line of Colon Cancer; settings: Homo sapiens, read-out: Log TGI (converted); how it was run: as §1
HOP-92 = experiment: Tested in vitro for cytotoxicity in HOP-92 cell line of Non-Small Cell Lung Cancer; settings: Homo sapiens, read-out: Log TGI (converted); how it was run: as §1
IGROV-1 [9] = experiment: Tested in vitro for cytotoxicity in IGROV1 cell lines; settings: Homo sapiens; how it was run: as §1
IGROV-1 [10] = experiment: Tested in vitro for cytotoxicity in IGROV1 cell line of Ovarian Cancer; settings: Homo sapiens, read-out: Log TGI (converted); how it was run: as §1
KM-20L2 = experiment: Tested in vitro for cytotoxicity in KM20L2 cell line of Colon Cancer; settings: Homo sapiens, read-out: Log TGI (converted); how it was run: as §2
K562 = experiment: Tested in vitro for cytotoxicity in K-562 cell line of Leukemia; settings: Homo sapiens, read-out: Log TGI (converted); how it was run: as §1
KM12 = experiment: Tested in vitro for cytotoxicity in KM12 cell line of Colon Cancer; settings: Homo sapiens, read-out: Log TGI (converted); how it was run: as §1
M19-MEL = experiment: Tested in vitro for cytotoxicity in M19-MEL cell line of Melanoma; settings: Homo sapiens, read-out: Log TGI (converted); how it was run: as §1
M14 = experiment: Tested in vitro for cytotoxicity in M14 cell line of Melanoma; settings: Homo sapiens, read-out: Log TGI (converted); how it was run: as §1
LOX IMVI = experiment: Tested in vitro for cytotoxicity in LOX IMVI cell line of Melanoma; settings: Homo sapiens, read-out: Log TGI (converted); how it was run: as §1
LXFL 529 = experiment: Tested in vitro for cytotoxicity in LXFL-529 cell line of Non-Small Cell Lung Cancer; settings: Homo sapiens, read-out: Log TGI (converted); how it was run: as §1
Malme-3M = experiment: Tested in vitro for cytotoxicity in MALME-3M; settings: Homo sapiens; how it was run: as §1

SMILES: COc1ccc2[nH]c3c(C)c4cc[n+](C)cc4c(C)c3c2c1
- GI50 (A549 [1]): 1.52 µM
- TGI (A498): > 100 µM
- TGI (ACHN): > 100 µM
- TGI (A549 [2]): > 100 µM
- GI50 (CAKI-1 [3]): 48.2 µM
- TGI (CCRF-CEM [4]): > 100 µM
- GI50 (CCRF-CEM [5]): 4.22 µM
- TGI (COLO 205): 39.8 µM
- TGI (CAKI-1 [6]): > 100 µM
- GI50 (DMS-114 [7]): 0.811 µM
- TGI (DLD-1): > 100 µM
- TGI (DMS-114 [8]): 6.31 µM
- TGI (DMS-273): 63.1 µM
- TGI (EKVX): 25.1 µM
- TGI (HCT-15): > 100 µM
- TGI (HOP-62): 6.31 µM
- TGI (HL-60): > 100 µM
- TGI (HCC 2998): 63.1 µM
- TGI (HOP-18): > 100 µM
- TGI (HT-29): > 100 µM
- TGI (HOP-92): 79.4 µM
- GI50 (IGROV-1 [9]): 3.62 µM
- TGI (IGROV-1 [10]): > 100 µM
- TGI (KM-20L2): > 100 µM
- TGI (K562): > 100 µM
- TGI (KM12): 25.1 µM
- TGI (M19-MEL): 25.1 µM
- TGI (M14): > 100 µM
- TGI (LOX IMVI): > 100 µM
- TGI (LXFL 529): 10 µM
- GI50 (Malme-3M): 5.27 µM
